From ChEMBL document CHEMBL3817745, “Structure-Activity Relationship for the 4(3H)-Quinazolinone Antibacterials” (J Med Chem, 2016)
≈ marks a conversion by molar mass, not a printed value.

Tests used:
Format in all cases: functional
Enterococcus faecium = experiment: Antibacterial activity against Enterococcus faecium NCTC 7171 incubated for 16 to 20 hrs by microdilution method
Procedure, shortened: (§1)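 CLSI broth microdilution. 2-fold serial dilutions were made in cation-adjusted Mueller–Hinton broth, with 5% lysed horse blood added for Streptococcus strains, in triplicate. Inoculum 5×10^5 CFU/mL. Plates incubated 36 °C for 16–20 h. MIC taken as the lowest concentration visibly inhibiting growth.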

Acinetobacter baumannii = experiment: Antibacterial activity against Acinetobacter baumannii ATCC 17961 incubated for 16 to 20 hrs by microdilution method; procedure, shortened: as §1
Staphylococcus aureus = experiment: Antibacterial activity against methicillin-susceptible Staphylococcus aureus ATCC 29213 incubated for 16 to 20 hrs by microdilution method
Klebsiella pneumoniae = experiment: Antibacterial activity against Klebsiella pneumoniae ATCC 700603 incubated for 16 to 20 hrs by microdilution method; procedure, shortened: as §1
Pseudomonas aeruginosa = experiment: Antibacterial activity against Pseudomonas aeruginosa […] incubated for 16 to 20 hrs by microdilution method; procedure, shortened: as §1
Escherichia coli = experiment: Antibacterial activity against Escherichia coli ATCC 25922 incubated for 16 to 20 hrs by microdilution method; procedure, shortened: as §1
Klebsiella aerogenes = experiment: Antibacterial activity against Enterobacter aerogenes ATCC 35029 incubated for 16 to 20 hrs by microdilution method; procedure, shortened: as §1

SMILES | MIC (Enterococcus faecium) | MIC (Acinetobacter baumannii) | MIC (Staphylococcus aureus) | MIC (Klebsiella pneumoniae) | MIC (Pseudomonas aeruginosa) | MIC (Escherichia coli) | MIC (Klebsiella aerogenes)
O=c1c2ccccc2nc(/C=C/c2ccncc2)n1-c1cccc(O)c1 | ≥ 8 µg/mL | ≥ 16 µg/mL | 2 µg/mL (≈ 5.86 µM) | ≥ 16 µg/mL | ≥ 16 µg/mL | ≥ 16 µg/mL | ≥ 16 µg/mL
O=c1c2ccccc2nc(/C=C/c2ccco2)n1-c1cccc(O)c1 | ≥ 8 µg/mL | ≥ 16 µg/mL | 128 µg/mL (≈ 387 µM) | ≥ 16 µg/mL | ≥ 16 µg/mL | ≥ 16 µg/mL | ≥ 16 µg/mL
COc1ccc(/C=C/c2nc3ccccc3c(=O)n2-c2cccc(O)c2)cc1 | ≥ 8 µg/mL | ≥ 16 µg/mL | 4 µg/mL (≈ 10.8 µM) | ≥ 16 µg/mL | ≥ 16 µg/mL | ≥ 16 µg/mL | ≥ 16 µg/mL
O=c1c2ccccc2nc(/C=C/c2ccc(O)cc2)n1-c1cccc(O)c1 | ≥ 8 µg/mL | ≥ 16 µg/mL | > 128 µg/mL | ≥ 16 µg/mL | ≥ 16 µg/mL | ≥ 16 µg/mL | ≥ 16 µg/mL
N#Cc1ccc(/C=C/c2nc3cc([N+](=O)[O-])ccc3c(=O)n2-c2cccc(C(=O)O)c2)cc1 | ≥ 8 µg/mL | ≥ 16 µg/mL | 64 µg/mL (≈ 146 µM) | ≥ 16 µg/mL | ≥ 16 µg/mL | ≥ 16 µg/mL | ≥ 16 µg/mL
Nc1ccc(/C=C/c2nc3ccccc3c(=O)n2-c2cccc(O)c2)cc1 | ≥ 8 µg/mL | ≥ 16 µg/mL | 16 µg/mL (≈ 45 µM) | ≥ 16 µg/mL | ≥ 16 µg/mL | ≥ 16 µg/mL | ≥ 16 µg/mL
Cc1ccc(-c2nc3ccccc3c(=O)n2-c2cccc(O)c2)cc1 | ≥ 8 µg/mL | ≥ 16 µg/mL | 128 µg/mL (≈ 390 µM) | ≥ 16 µg/mL | ≥ 16 µg/mL | ≥ 16 µg/mL | ≥ 16 µg/mL
CCc1ccc(/C=C/c2nc3ccccc3c(=O)n2-c2cccc(O)c2)cc1 | ≥ 8 µg/mL | ≥ 16 µg/mL | 0.5 µg/mL (≈ 1.36 µM) | ≥ 16 µg/mL | ≥ 16 µg/mL | ≥ 16 µg/mL | ≥ 16 µg/mL
N#Cc1ccc(/C=C/c2nc3cc(C(=O)O)ccc3c(=O)n2-c2cccc(C(=O)O)c2)cc1 | ≥ 8 µg/mL | ≥ 16 µg/mL | 128 µg/mL (≈ 293 µM) | ≥ 16 µg/mL | ≥ 16 µg/mL | ≥ 16 µg/mL | ≥ 16 µg/mL
O=c1c2ccccc2nc(/C=C/c2ccccc2)n1-c1cccc(O)c1 | ≥ 8 µg/mL | ≥ 16 µg/mL | 0.5 µg/mL (≈ 1.47 µM) | ≥ 16 µg/mL | ≥ 16 µg/mL | ≥ 16 µg/mL | ≥ 16 µg/mL
O=c1c2ccccc2nc(/C=C/c2ccccc2F)n1-c1cccc(O)c1 | ≥ 8 µg/mL | ≥ 16 µg/mL | 1 µg/mL (≈ 2.79 µM) | ≥ 16 µg/mL | ≥ 16 µg/mL | ≥ 16 µg/mL | ≥ 16 µg/mL
O=c1c2ccccc2nc(Cc2ccccc2)n1-c1cccc(O)c1 | ≥ 8 µg/mL | ≥ 16 µg/mL | 32 µg/mL (≈ 97.5 µM) | ≥ 16 µg/mL | ≥ 16 µg/mL | ≥ 16 µg/mL | ≥ 16 µg/mL
C#Cc1ccc(/C=C/c2nc3ccccc3c(=O)n2-c2cccc(O)c2)cc1 | ≥ 8 µg/mL | ≥ 16 µg/mL | 0.003 µg/mL (≈ 0.00823 µM) | ≥ 16 µg/mL | ≥ 16 µg/mL | ≥ 16 µg/mL | ≥ 16 µg/mL
O=c1c2ccccc2nc(/C=C/c2ccc3c(c2)OCO3)n1-c1cccc(O)c1 | ≥ 8 µg/mL | ≥ 16 µg/mL | 2 µg/mL (≈ 5.2 µM) | ≥ 16 µg/mL | ≥ 16 µg/mL | ≥ 16 µg/mL | ≥ 16 µg/mL
O=c1c2ccccc2nc(/C=C/c2ccc([N+](=O)[O-])cc2)n1-c1cccc(O)c1 | ≥ 8 µg/mL | ≥ 16 µg/mL | – | ≥ 16 µg/mL | ≥ 16 µg/mL | ≥ 16 µg/mL | ≥ 16 µg/mL
O=C(O)c1cccc(-n2c(/C=C/c3ccc(Cl)cc3)nc3ccncc3c2=O)c1 | ≥ 8 µg/mL | ≥ 16 µg/mL | – | ≥ 16 µg/mL | ≥ 16 µg/mL | ≥ 16 µg/mL | ≥ 16 µg/mL
N#Cc1ccc(/C=C/c2nc3ccncc3c(=O)n2-c2cccc(C(=O)O)c2)cc1 | ≥ 8 µg/mL | ≥ 16 µg/mL | – | ≥ 16 µg/mL | ≥ 16 µg/mL | ≥ 16 µg/mL | ≥ 16 µg/mL
